According to ChEMBL document CHEMBL1150347, “A prodomain peptide of Plasmodium falciparum cysteine protease (falcipain-2) inhibits malaria parasite development” (J Med Chem, 2008):
Calls of active or inactive are those of the source. The calls are words filed in the database; no cut-off is given here. Residues, ends and D or L forms follow the SMILES beside them.

Assays:
[1] = molecular target: T1, Falcipain 2 (Plasmodium falciparum) (UniProt Q9N6S8); assay: (§1) Inhibition of Plasmodium falciparum recombinant falcipain-2
T1 sequence (whole entry): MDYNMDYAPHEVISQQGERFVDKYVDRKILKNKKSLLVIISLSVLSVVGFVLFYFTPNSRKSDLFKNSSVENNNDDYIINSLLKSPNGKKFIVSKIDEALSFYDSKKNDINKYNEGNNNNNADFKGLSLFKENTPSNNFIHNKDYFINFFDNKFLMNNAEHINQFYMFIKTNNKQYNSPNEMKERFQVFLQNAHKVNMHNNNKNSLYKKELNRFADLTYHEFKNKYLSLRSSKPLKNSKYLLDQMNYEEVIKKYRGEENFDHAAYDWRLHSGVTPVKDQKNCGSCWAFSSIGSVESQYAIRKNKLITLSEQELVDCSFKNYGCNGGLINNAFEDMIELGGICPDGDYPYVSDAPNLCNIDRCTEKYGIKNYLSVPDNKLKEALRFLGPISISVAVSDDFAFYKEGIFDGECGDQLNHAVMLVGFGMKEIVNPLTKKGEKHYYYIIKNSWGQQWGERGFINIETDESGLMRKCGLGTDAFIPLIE
Summary of the method: (§2)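 Refolded recombinant falcipain-2 at 200 nM, preincubated with peptide for 10 min at room temperature. Z-F-R-AMC then added at 7 µM in 100 mM sodium acetate pH 5.5 with 10 mM DTT. AMC release (ex 355/em 460 nm) followed for 30 min at room temperature. Km/Vmax from varied substrate; Ki from double-reciprocal plot; three experiments.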

[2] = system: Plasmodium falciparum; assay: Growth inhibition at 24 hrs of Plasmodium falciparum 3D7 at 100 uM by [3H]hypoxanthine uptake; assay type: functional
Summary of the method: (§3)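 Synchronized ring-stage P. falciparum-infected RBCs incubated 24 h with a range of peptide concentrations, with OVA peptide as control. About 1 µCi [3H]hypoxanthine added per well and cultures kept a further 24 h. Cells harvested and incorporated label counted by scintillation.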

[3] = system: Plasmodium falciparum; assay: Growth inhibition at 24 hrs of Plasmodium falciparum 3D7 by [3H]hypoxanthine uptake; assay type: functional, organism-based; summary of the method: as §3
[4] = molecular target: T1, Falcipain 2 (Plasmodium falciparum); assay: Inhibition of Plasmodium falciparum 3D7 falcipain-2 in RBC assessed as Z-FR-AMC substrate hydrolysis by confocal microscopy relative to control; details: concentration not given here
Summary of the method: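 3D7 cultures at 4-5% parasitemia given FITC-labelled peptide for 10 h at 24-28 h post-invasion. After washing in complete medium, Z-F-R-AMC added for 10 min. Confocal imaging: FITC excitation 488 nm, emission 505-530 nm; released AMC captured through a UV band-pass filter. Fluorescence averaged over selected whole parasites and compared with untreated infected cells.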

[5] = system: Plasmodium falciparum; assay: Growth inhibition as abnormal food vacuole formation after 36 hrs in Plasmodium falciparum trophozoite infected erythrocytes; assay type: functional, organism-based
[6] = molecular target: T2, Falcipain 2 (Plasmodium falciparum, UniProt Q9N6S8); assay: as §1; summary of the method: as §2
T2 sequence (Q9N6S8 whole entry): T1 sequence (whole entry)

[7] = system: Plasmodium falciparum; assay: Growth inhibition as reduced parasitaemia at 24 hrs for Plasmodium falciparum 3D7 by Giemsa-stained smear counting; parameters: scale not given: the % may be the effect or the level left
[8] = system: Plasmodium falciparum; assay: Growth inhibition as merozoite release after 36 hrs in Plasmodium falciparum infected erythrocytes; assay type: functional, organism-based
[9] = system: Plasmodium falciparum; assay: Inhibition of Plasmodium falciparum recombinant falcipain-1
Summary of the method: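 Active recombinant falcipain-1 incubated with prodomain peptide; protease activity read as fluorescence from Z-FR-AMC cleavage at pH 5.5, followed over 30 min. Three independent sets of experiments.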

[10] = molecular target: T1, Falcipain 2 (Plasmodium falciparum); assay: Inhibition of Plasmodium falciparum falcipain-2 in RBC assessed as hemoglobin degradation after 24 hrs by SDS-PAGE
Summary of the method: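 Ring-stage P. falciparum treated 24 h. Infected RBCs lysed with 0.15% saponin in PBS on ice for 10 min, then washed three times with cold PBS. About 1 × 10^6 parasites per lane run on 15% SDS-PAGE in Laemmli buffer; Coomassie staining used to look for undigested hemoglobin.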

[11] = system: Plasmodium falciparum; assay: Growth inhibition after 10 hrs of Plasmodium falciparum expressing KAHRP-His-GFP at 100 uM; assay type: functional, organism-based
Summary of the method: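 KAHRP(-His)-GFP transgenic line, kept on 0.25 nM WR99210, sorbitol-synchronized, cultured in human RBCs (4% hematocrit) in RPMI. Peptide added at the ring stage. GFP fluorescence imaged after 3 h and 10 h of treatment, with bright field and DAPI; growth arrest read as loss of GFP signal.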

Q: With `CC[C@H](C)[C@H](N)C(=O)N[C@@H](CO)C(=O)N[C@@H](CCC(N)=O)C(=O)N[C@@H](C)C(=O)N[C@H](C(=O)N[C@@H](Cc1cnc[nH]1)C(=O)N[C@@H](C)C(=O)N[C@@H](C)C(=O)N[C@@H](Cc1cnc[nH]1)C(=O)N[C@@H](C)C(=O)N[C@@H](CCC(=O)O)C(=O)N[C@H](C(=O)N[C@@H](CC(N)=O)C(=O)N[C@@H](CCC(=O)O)C(=O)N[C@@H](C)C(=O)NCC(=O)N[C@@H](CCCNC(=N)N)C(=O)O)[C@@H](C)CC)C(C)C` [ovalbumin peptide] (H-ISQAVHAAHAEINEAGR-OH) as the compound, how does the Activity [1] read?
A: Its Activity is “inactive”.

Q: What about the inhibition at 100 µM [2] of the same compound?
A: The inhibition at 100 µM was 80%.

Q: And the Activity [3]?
A: Its Activity is “inactive”.

Q: `CC[C@H](C)[C@H](NC(=O)[C@H](Cc1ccccc1)NC(=O)[C@H](CCSC)NC(=O)[C@H](Cc1ccc(O)cc1)NC(=O)[C@H](Cc1ccccc1)NC(=O)[C@H](CCC(N)=O)NC(=O)[C@H](CC(N)=O)NC(=O)[C@@H](NC(=O)[C@H](Cc1cnc[nH]1)NC(=O)[C@H](CCC(=O)O)NC(=O)[C@H](C)NC(=O)[C@H](CC(N)=O)NC(=O)[C@H](CC(N)=O)NC(=O)[C@H](CCSC)NC(=O)[C@H](CC(C)C)NC(=S)Nc1cccc2c1C(=O)OC21c2ccccc2Oc2cc(O)ccc21)[C@@H](C)CC)C(=O)O` (some centres not stated) was tested. Which inhibition [4] did it give?
A: Its inhibition is 50%.

Q: What does the source list for `CC[C@H](C)[C@H](NC(=O)[C@H](Cc1ccccc1)NC(=O)[C@H](CCSC)NC(=O)[C@H](Cc1ccc(O)cc1)NC(=O)[C@H](Cc1ccccc1)NC(=O)[C@H](CCC(N)=O)NC(=O)[C@H](CC(N)=O)NC(=O)[C@@H](NC(=O)[C@H](Cc1c[nH]cn1)NC(=O)[C@H](CCC(=O)O)NC(=O)[C@H](C)NC(=O)[C@H](CC(N)=O)NC(=O)[C@H](CC(N)=O)NC(=O)[C@H](CCSC)NC(=O)[C@@H](N)CC(C)C)[C@@H](C)CC)C(=O)O` (H-LMNNAEHINQFYMFI-OH)?
A: Activity [5]: Active; Ki [6]: 3.8 µM; inhibition at 100 µM [2]: 50%; Activity [7]: 50%; Activity [8]: Active; Activity [9]: inactive; Activity [10]: Active; Activity [11]: Active

Q: How did the Activity [1] turn out when `CC[C@H](C)[C@H](NC(=O)[C@H](Cc1ccccc1)NC(=O)[C@@H](NC(=O)[C@H](Cc1ccc(O)cc1)NC(=O)[C@H](Cc1ccccc1)NC(=O)[C@H](CCC(N)=O)NC(=O)[C@H](CC(N)=O)NC(=O)[C@@H](NC(=O)[C@H](Cc1c[nH]cn1)NC(=O)[C@H](CCC(=O)O)NC(=O)[C@@H](NC(=O)[C@H](CC(N)=O)NC(=O)[C@H](CC(N)=O)NC(=O)[C@H](CCSC)NC(=O)[C@@H](N)CC(C)C)C(C)C)[C@@H](C)CC)[C@@H](C)O)C(=O)O` (H-LMNNVEHINQFYTFI-OH) was run?
A: The Activity was “Active”.

Q: For `CC(C)C[C@H](NC(=O)[C@H](Cc1ccccc1)NC(=O)[C@@H](NC(=O)[C@H](CCC(N)=O)NC(=O)[C@H](Cc1ccccc1)NC(=O)[C@@H](N)CCCNC(=N)N)C(C)C)C(=O)N[C@@H](CCC(N)=O)C(=O)N[C@@H](CC(N)=O)C(=O)N[C@@H](C)C(=O)N[C@@H](Cc1c[nH]cn1)C(=O)N[C@@H](CCCCN)C(=O)N[C@H](C(=O)O)C(C)C` (H-RFQVFLQNAHKV-OH), which Activity [3] is on record?
A: Its Activity is “inactive”.

Q: With `CC[C@H](C)[C@H](NC(=O)[C@H](CCSC)NC(=O)[C@H](Cc1ccc(O)cc1)NC(=O)[C@H](Cc1ccccc1)NC(=O)[C@H](CCC(N)=O)NC(=O)[C@H](CC(N)=O)NC(=O)[C@@H](NC(=O)[C@H](Cc1cnc[nH]1)NC(=O)[C@H](CCC(=O)O)NC(=O)[C@H](C)NC(=O)[C@H](CC(N)=O)NC(=O)[C@H](CC(N)=O)NC(=O)[C@H](CCSC)NC(=O)[C@H](CC(C)C)NC(=O)[C@H](CCCCN)NC(=O)[C@H](CCCCN)NC(=O)[C@H](Cc1c[nH]c2ccccc12)NC(=O)[C@H](CCCCN)NC(=O)[C@H](CCSC)NC(=O)[C@H](CCCNC(=N)N)NC(=O)[C@H](CCCNC(=N)N)NC(=O)[C@H](CC(N)=O)NC(=O)[C@H](CCC(N)=O)NC(=O)[C@H](Cc1ccccc1)NC(=O)[C@H](Cc1c[nH]c2ccccc12)NC(=O)[C@@H](NC(=O)[C@H](CCCCN)NC(=O)[C@@H](NC(=O)[C@H](CCC(N)=O)NC(=O)[C@@H](N)CCCNC(=N)N)[C@@H](C)CC)[C@@H](C)CC)[C@@H](C)CC)C(=O)O` (H-RQIKIWFQNRRMKWKKLMNNAEHINQFYMI-OH) as the compound, how does the Activity [7] read?
A: Its Activity is 50%.

Q: How did the Activity [10] turn out when `CC(C)C[C@H](NC(=O)[C@H]1O[C@@H]1C(=O)O)C(=O)NCCCCN=C(N)N` was run?
A: Its Activity is “Active”.

Q: `CSCC[C@H](NC(=O)[C@H](CC(N)=O)NC(=O)[C@@H](NC(=O)[C@H](CCCCN)NC(=O)[C@H](Cc1c[nH]cn1)NC(=O)[C@H](C)NC(=O)[C@H](CC(N)=O)NC(=O)[C@H](CCC(N)=O)NC(=O)[C@H](CC(C)C)NC(=O)[C@H](Cc1ccccc1)NC(=O)[C@@H](NC(=O)[C@H](CCC(N)=O)NC(=O)[C@H](Cc1ccccc1)NC(=O)[C@H](CCCNC(=N)N)NC(=O)[C@H](CCC(=O)O)NC(=O)[C@H](CCCCN)NC(=O)[C@H](CCSC)NC(=O)[C@@H](N)CCC(=O)O)C(C)C)C(C)C)C(=O)N[C@@H](Cc1c[nH]cn1)C(=O)N[C@@H](CC(N)=O)C(=O)O` (H-EMKERFQVFLQNAHKVNMHN-OH) was tested. Which Activity [3] did it give?
A: The Activity was “inactive”.
